# In ChEMBL document CHEMBL1149910, “2-(6-aryl-3(Z)-hexen-1,5-diynyl)anilines as a new class of potent antitubulin agents” (J Med Chem, 2008):
# What was measured:
# [1] = tested on: HOP-92; experiment: Cytotoxicity against human HOP92 cells; assay type: functional
# Outline: (§1)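 Tested in the NCI in vitro antitumor screening protocol across a tumor cell line panel. GI₅₀ is the concentration producing a 50% reduction in cell growth.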
# [2] = tested on: NCI-H322M; experiment: Cytotoxicity against human NCI-H322M cells; assay type: functional; outline: as §1
# [3] = tested on: NCI-H522; experiment: Cytotoxicity against human NCI-H522 cells; assay type: functional; outline: as §1
# [4] = tested on: COLO 205; experiment: Cytotoxicity against human COLO205 cells; assay type: functional; outline: as §1
# [5] = tested on: HCT-15; experiment: Cytotoxicity against human HCT15 cells; assay type: functional; outline: as §1
# [6] = tested on: KM12; experiment: Cytotoxicity against human KM12 cells; assay type: functional; outline: as §1
# [7] = tested on: SW-620; experiment: Cytotoxicity against human SW620 cells; assay type: functional; outline: as §1
# [8] = tested on: U-251; experiment: Cytotoxicity against human U251 cells; assay type: functional; outline: as §1
# [9] = tested on: M14; experiment: Cytotoxicity against human M14 cells; assay type: functional; outline: as §1
# [10] = tested on: SK-MEL-28; experiment: Cytotoxicity against human SK-MEL28 cells; assay type: functional
# Outline: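 Tested in the NCI in vitro antitumor screening protocol against human tumour cell lines.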
# [11] = tested on: SK-MEL-5; experiment: Cytotoxicity against human SK-MEL5 cells; assay type: functional; outline: as §1
# [12] = tested on: UACC-257; experiment: Cytotoxicity against human UACC257 cells; assay type: functional; outline: as §1
# [13] = tested on: OVCAR-3; experiment: Cytotoxicity against human OVCAR-3 cells; assay type: functional; outline: as §1
# [14] = tested on: A498; experiment: Cytotoxicity against human A498 cells; assay type: functional; outline: as §1
# [15] = tested on: ACHN; experiment: Cytotoxicity against human ACHN cells; assay type: functional; outline: as §1
# [16] = tested on: CAKI-1; experiment: Cytotoxicity against human CAKI1 cells; assay type: functional; outline: as §1
# [17] = tested on: SN12C; experiment: Cytotoxicity against human SN12C cells; assay type: functional; outline: as §1
# [18] = tested on: UO-31; experiment: Cytotoxicity against human UO31 cells; assay type: functional
# Outline: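 NCI in vitro antitumor screening protocol; GI50 taken as the concentration giving 50% reduction in cell growth.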
# [19] = tested on: DU-145; experiment: Cytotoxicity against human DU145 cells; assay type: functional; outline: as §1
# [20] = tested on: MDA-MB-435; experiment: Cytotoxicity against human MDA-MB-435 cells; assay type: functional; outline: as §1
# [21] = tested on: K562; experiment: Cytotoxicity against human K562 cells; assay type: functional; outline: as §1
# [22] = tested on: SNB-75; experiment: Cytotoxicity against human SNB75 cells; assay type: functional; outline: as §1
# [23] = tested on: K562; experiment: Cell cycle arrest in human K562 cells assessed as accumulation at G2/M phase at 50 uM after 24 hrs by flow cytometry; assay type: functional
# Outline: (§2)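 K-562 human leukemia cells were grown in RPMI 1640 with 10% fetal calf serum, glutamine and penicillin/streptomycin at 37 °C in 5% CO₂. Cells were exposed to compound at 50 µM for 24 h, then pelleted and PBS-washed. They were fixed in ice-cold ethanol for 30 min, treated with 1 mg/mL RNase A at 37 °C for 30 min, and stained with propidium iodide and Triton X-100 for 30 min at room temperature in the dark. Per-phase and sub-G1 percentages came from flow cytometry gating.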
# [24] = tested on: K562; experiment: Cell cycle arrest in human K562 cells assessed as accumulation at sub-G1 phase at 50 uM after 24 hrs by flow cytometry; assay type: functional; outline: as §2
# [25] = tested on: MDA-MB-231; experiment: Cell cycle arrest in human MDA-MB-231 cells assessed as accumulation of 2N cells at 27.0 uM after 24 hrs by flow cytometry; assay type: functional
# [26] = tested on: MDA-MB-231; experiment: Cell cycle arrest in human MDA-MB-231 cells assessed as accumulation at sub-G1 phase at 9.0 uM after 24 hrs by flow cytometry; assay type: functional
# [27] = tested on: MDA-MB-231; experiment: Cell cycle arrest in human MDA-MB-231 cells assessed as accumulation at sub-G1 phase at 27.0 uM after 24 hrs by flow cytometry; assay type: functional
# [28] = tested on: MDA-MB-231; experiment: Cell cycle arrest in human MDA-MB-231 cells assessed as accumulation of 4N cells at 18.0 uM after 24 hrs by flow cytometry; assay type: functional
# [29] = tested on: MDA-MB-231; experiment: Cell cycle arrest in human MDA-MB-231 cells assessed as accumulation of 4N cells at 36.0 uM after 24 hrs by flow cytometry; assay type: functional
# [30] = tested on: MDA-MB-231; experiment: Cell cycle arrest in human MDA-MB-231 cells assessed as accumulation of >4N cells at 9.0 uM after 24 hrs by flow cytometry; assay type: functional
# Outline: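 MDA-MB-231/ATCC cells were grown in DMEM with 10% fetal bovine serum, […], 1% nonessential amino acids, penicillin and streptomycin at 37 °C in 5% CO₂. They were exposed to 3.6, 9.0, 18, 27 or 36 µM for 24 or 72 h, with colchicine as control. DNA content was then read by flow cytometry, and […] cells were scored.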
# [31] = tested on: MDA-MB-231; experiment: Cell cycle arrest in human MDA-MB-231 cells assessed as accumulation of >4N cells at 18.0 uM after 24 hrs by flow cytometry; assay type: functional
# [32] = tested on: MDA-MB-231; experiment: Cell cycle arrest in human MDA-MB-231 cells assessed as accumulation at sub-G1 phase at 3.6 uM after 72 hrs by flow cytometry; assay type: functional
# [33] = tested on: MDA-MB-231; experiment: Cell cycle arrest in human MDA-MB-231 cells assessed as accumulation of 4N cells at 9.0 uM after 72 hrs by flow cytometry; assay type: functional
# [34] = tested on: MDA-MB-231; experiment: Cell cycle arrest in human MDA-MB-231 cells assessed as accumulation of 4N cells at 36.0 uM after 72 hrs by flow cytometry; assay type: functional
# [35] = tested on: MDA-MB-231; experiment: Cell cycle arrest in human MDA-MB-231 cells assessed as accumulation of >4N cells at 27.0 uM after 72 hrs by flow cytometry; assay type: functional
# [36] = tested on: MDA-MB-231 (Homo sapiens); experiment: Induction of apoptosis in human MDA-MB-231 cells assessed as induction of caspase 3 activation at 36 uM after 72 hrs by colorimetric assay relative to control
# [37] = tested on: MDA-MB-231 (Homo sapiens); experiment: Induction of apoptosis in human MDA-MB-231 cells assessed as induction of caspase 8 activation at 36 uM after 72 hrs by colorimetric assay relative to control
# [38] = read-out: LC50 (the source's name)
structure (smiles),measurement,setting,value
Nc1ccccc1C#C/C=C\C#Cc1ccccc1C(F)(F)F,GI50,[1],20.4 µM
same,TGI,[1],48.6 µM
same,CC50,[1]; [38],> 100 µM
same,GI50,[2],12.1 µM
same,TGI,[2],27.9 µM
same,CC50,[2]; [38],64.4 µM
same,GI50,[3],0.597 µM
same,TGI,[3],12.2 µM
same,CC50,[3]; [38],51.2 µM
same,GI50,[4],1.17 µM
same,TGI,[4],13.8 µM
same,CC50,[4]; [38],> 100 µM
same,GI50,[5],1.26 µM
same,TGI,[5],11.4 µM
same,CC50,[5]; [38],51.1 µM
same,GI50,[6],0.371 µM
same,TGI,[6],20.3 µM
same,CC50,[6]; [38],> 100 µM
same,GI50,[7],0.479 µM
same,TGI,[7],19.7 µM
same,CC50,[7]; [38],69.2 µM
same,GI50,[8],0.666 µM
same,TGI,[8],17.5 µM
same,CC50,[8]; [38],45.4 µM
same,GI50,[9],0.372 µM
same,TGI,[9],13.2 µM
same,CC50,[9]; [38],49.4 µM
same,TGI,[10],30.1 µM
same,CC50,[10]; [38],80.2 µM
same,GI50,[11],0.541 µM
same,TGI,[11],15 µM
same,CC50,[11]; [38],42.2 µM
same,GI50,[12],0.536 µM
same,TGI,[12],23.7 µM
same,CC50,[12]; [38],58.4 µM
same,GI50,[13],0.63 µM
same,TGI,[13],0.959 µM
same,CC50,[13]; [38],24.1 µM
same,GI50,[14],0.973 µM
same,TGI,[14],13.1 µM
same,CC50,[14]; [38],40.7 µM
same,GI50,[15],0.294 µM
same,TGI,[15],15.7 µM
same,CC50,[15]; [38],48.3 µM
same,GI50,[16],0.351 µM
same,TGI,[16],13.2 µM
same,CC50,[16]; [38],38 µM
same,GI50,[17],0.348 µM
same,TGI,[17],6.52 µM
same,CC50,[17]; [38],30.9 µM
same,GI50,[18],3.06 µM
same,TGI,[18],25.1 µM
same,CC50,[18]; [38],94.9 µM
same,GI50,[19],3.08 µM
same,TGI,[19],18.4 µM
same,CC50,[19]; [38],48.5 µM
same,GI50,[20],0.4 µM
same,TGI,[20],0.53 µM
same,GI50,[21],1 µM
same,TGI,[22],18.8 µM
same,GI50,[22]; read-out: GI50,0.0869 µM
same,CC50,[22]; [38],100 µM
same,GI50,[22]; read-out: pGI50 (converted),0.0794 µM
same,Activity,[23],73.9%
same,Activity,[24],19.4%
same,Activity,[25],9.3%
same,Activity,[26],23.1%
same,Activity,[27],24.7%
same,Activity,[28],31.9%
same,Activity,[29],33.6%
same,Activity,[30],34%
same,Activity,[31],35.1%
same,Activity,[32],47.2%
same,Activity,[33],21.3%
same,Activity,[34],14.5%
same,Activity,[35],12.8%
same,fold change (FC),[36],3.4
same,fold change (FC),[37],4
